For test [1], the system named is Staphylococcus aureus. As to the kind of experiment: Antimicrobial activity against Panton-valentine leucocidin-positive community-acquired methicillin-resistant Staphylococcus aureus N4042228 infected in human THP-1 cells assessed as change in bacterial count after 24 hrs at pH 7.4. The class given is functional, organism-based. To be noted: N4042228, THP-1, 24 h. Put shortly:
(§1)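 THP-1 human macrophages infected with S. aureus (postphagocytosis inoculum 1.5 × 10^6 to 3.0 × 10^6 CFU/mg cell protein), then incubated 24 h with increasing extracellular antibiotic concentrations. Change in log10 CFU/mg cell protein from the postphagocytosis inoculum, n = 3. Hill function fitted on log-transformed data. Low-concentration value (E0) and high-concentration value (Emax) are extrapolated. Where a pH is given, concentrations are expressed as multiples of the broth MIC at that pH.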

Test [2] concerns Staphylococcus aureus. As to the kind of experiment: Antimicrobial activity against Panton-valentine leucocidin-positive community-acquired methicillin-resistant Staphylococcus aureus NRS192 infected in human THP-1 cells assessed as change in bacterial count after 24 hrs at pH 7.4. The class given is functional, organism-based. To be noted: NRS192, THP-1, 24 h. Put shortly:
as §1

The test system of test [3] is Staphylococcus aureus. The test can be described thus: Bacteriostatic activity against Panton-valentine leucocidin-positive community-acquired methicillin-resistant Staphylococcus aureus STA 228 infected in human THP-1 cells assessed as change in bacterial count after 24 hrs at pH 5.5. The class given is functional. Put shortly: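 THP-1 macrophages infected as described previously, with a postphagocytosis inoculum of 1.5 × 10⁶ to 3.0 × 10⁶ CFU/mg cell protein. Cells were exposed 24 h to increasing extracellular antibiotic concentrations. Response is the change in log10 CFU/mg protein from the inoculum (n = 3), fitted to a Hill function. E0 and Emax were extrapolated to infinitely low and high concentrations. EC50 and static concentration (graphical interpolation) are expressed as multiples of the broth MIC at pH 5.5 or 7.4.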

Test [4] concerns Staphylococcus aureus. The test can be described thus: Antimicrobial activity against Panton-valentine leucocidin-positive community-acquired methicillin-resistant Staphylococcus aureus STA 44 infected in human THP-1 cells assessed as change in bacterial count after 24 hrs. The test is classed as functional, organism-based. As to conditions: STA 44, THP-1, 24 h. Put shortly:
as §1

One compound from ChEMBL document CHEMBL1649438, “Activities of ceftobiprole and other cephalosporins against extracellular and intracellular (THP-1 macrophages and keratinocytes) forms of methicillin-susceptible and methicillin-resistant Staphylococcus aureus” (Antimicrob Agents Chemother, 2009) can be followed below.

≈ marks a conversion by molar mass, not a printed value.

In the case of `Nc1nc(/C(=N/O)C(=O)N[C@@H]2C(=O)N3C(C(=O)O)=C(/C=C4\CCN([C@@H]5CCNC5)C4=O)CS[C@H]23)ns1` [CEFTOBIPROLE], the EC50 in the test with Staphylococcus aureus [1] was 0.33 ×MIC; with Staphylococcus aureus [2], 0.33 ×MIC; in the test with Staphylococcus aureus [4] it was 0.94 µg/mL (≈ 1.76 µM). For the same compound, in the test with Staphylococcus aureus [3], the Activity was found to be 1.45 × MIC.
